In brackets after ≈: the same amount, converted by molar mass.
Key:
Assay type in all cases: functional
[1] = system: Escherichia coli; test: In vitro antimicrobial activity against Escherichia coli ATCC 39188 was determined
Procedure, shortened: (§1)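 MIC by agar dilution: organisms applied onto antibiotic-containing agar plates with a Steers-type replicator. MIC taken as the lowest concentration preventing visible growth, averaged from duplicate determinations (± standard error).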

[2] = system: Klebsiella pneumoniae; test: In vitro antimicrobial activity against Klebsiella pneumoniae NCTC 418 was determined; procedure, shortened: as §1
[3] = system: Pseudomonas aeruginosa; test: In vitro antimicrobial activity against Pseudomonas aeruginosa 18S-H was determined; procedure, shortened: as §1
[4] = system: Pseudomonas aeruginosa; test: Minimum protective concentration against beta-lactamase of Pseudomonas aeruginosa 18S-H
Procedure, shortened: (§2)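 Minimum protective concentration taken as the lowest β-lactam concentration protecting a chromogenic indicator from β-lactamase hydrolysis within 1.0 h under standard conditions. Hydrolysis was read as a distinct red color. Compound stability without enzyme was checked at 37 °C in phosphate buffer, pH 6.5.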

[5] = system: Pseudomonas aeruginosa; test: In vitro antimicrobial activity against Pseudomonas aeruginosa 1101-75 was determined; procedure, shortened: as §1
[6] = system: Staphylococcus aureus; test: In vitro antimicrobial activity against Staphylococcus aureus 95 (methicillin-resistant strain) was determined
Procedure, shortened: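 Agar dilution MIC: organisms were deposited onto medicated agar plates with a Steers-type replicator. MIC was read as the lowest antibiotic concentration preventing visible growth. Values are averages of duplicate determinations with standard error.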

[7] = system: Staphylococcus aureus; test: Minimum protective concentration against beta-lactamase of Staphylococcus aureus 95; procedure, shortened: as §2
[8] = system: Staphylococcus aureus; test: In vitro antimicrobial activity against Staphylococcus aureus FDA 209P was determined; procedure, shortened: as §1
[9] = In vitro antimicrobial activity against Xanthomonas maltophilia GN 12873 in combination (1:1 w/w) with imipenem; conditions: Stenotrophomonas maltophilia; procedure, shortened: as §1
[10] = In vitro antimicrobial activity against Xanthomonas maltophilia GN 12873 was determined; conditions: Stenotrophomonas maltophilia; procedure, shortened: as §1
[11] = system: Stenotrophomonas maltophilia; test: Minimum protective concentration against beta-lactamase of Xanthomonas maltophilia GN 12873 (CXase-I); procedure, shortened: as §2
[12] = system: Stenotrophomonas maltophilia; test: Minimum protective concentration against beta-lactamase of Xanthomonas maltophilia GN 12873 (CXase-II); procedure, shortened: as §2

Compound	MIC [1]	MIC [2]	MIC [3]	MPC [4]	MIC [5]	MIC [6]	MPC [7]	MIC [8]	MIC [9]	MIC [10]	MPC [11]	MPC [12]
O=C(Cc1ccccc1)N[C@@H]1C(=O)N2C(C(=O)O)=CC[C@H]12 (racemic)	0.98 µg/mL (≈ 3.42 µM)	1.92 µg/mL (≈ 6.71 µM)	31.6 µg/mL (≈ 110 µM)	4.21 µg/mL	8.91 µg/mL (≈ 31.1 µM)	30.7 µg/mL (≈ 107 µM)	3.45 µg/mL	0.12 µg/mL (≈ 0.419 µM)	2.15 µg/mL	10.3 µg/mL (≈ 35.9 µM)	30 µg/mL	33.6 µg/mL
COC(=O)CC1=C(C(=O)O)N2C(=O)[C@@H](NC(=O)Cc3ccccc3)[C@H]2C1 (racemic)	0.67 µg/mL (≈ 1.87 µM)	0.77 µg/mL (≈ 2.15 µM)	21.3 µg/mL (≈ 59.4 µM)	8.74 µg/mL	1.8 µg/mL (≈ 5.02 µM)	18.5 µg/mL (≈ 51.7 µM)	6.87 µg/mL	0.04 µg/mL (≈ 0.112 µM)	0.98 µg/mL	5.97 µg/mL (≈ 16.7 µM)	30.4 µg/mL	35 µg/mL
O=C(Cc1ccccc1)N[C@@H]1C(=O)N2C(C(=O)O)=C(CCO)C[C@H]12 (racemic)	0.75 µg/mL (≈ 2.27 µM)	0.88 µg/mL (≈ 2.66 µM)	22.6 µg/mL (≈ 68.5 µM)	6.98 µg/mL	3.51 µg/mL (≈ 10.6 µM)	19.2 µg/mL (≈ 58.2 µM)	7.18 µg/mL	0.07 µg/mL (≈ 0.212 µM)	0.77 µg/mL	6.73 µg/mL (≈ 20.4 µM)	36.7 µg/mL	42.1 µg/mL
CC(=O)OCCC1=C(C(=O)O)N2C(=O)[C@@H](NC(=O)Cc3ccccc3)[C@H]2C1 (racemic)	0.69 µg/mL (≈ 1.85 µM)	1.08 µg/mL (≈ 2.9 µM)	17.2 µg/mL (≈ 46.2 µM)	5.87 µg/mL	2.87 µg/mL (≈ 7.71 µM)	14.9 µg/mL (≈ 40.1 µM)	6.12 µg/mL	0.05 µg/mL (≈ 0.134 µM)	0.39 µg/mL	4.12 µg/mL (≈ 11.1 µM)	27.5 µg/mL	47.8 µg/mL
O=C(Cc1ccccc1)N[C@@H]1C(=O)N2C(C(=O)O)=C(C(=O)O)C[C@H]12 (racemic)	0.48 µg/mL (≈ 1.45 µM)	0.56 µg/mL (≈ 1.7 µM)	28.2 µg/mL (≈ 85.3 µM)	2.38 µg/mL	5.63 µg/mL (≈ 17 µM)	13.9 µg/mL (≈ 42 µM)	2.2 µg/mL	0.03 µg/mL (≈ 0.0908 µM)	1.58 µg/mL	9.61 µg/mL (≈ 29.1 µM)	25.5 µg/mL	29.4 µg/mL
COC(=O)C1=C(C(=O)O)N2C(=O)[C@@H](NC(=O)Cc3ccccc3)[C@H]2C1 (racemic)	0.2 µg/mL (≈ 0.581 µM)	0.15 µg/mL (≈ 0.436 µM)	12.1 µg/mL (≈ 35.1 µM)	1.02 µg/mL	0.89 µg/mL (≈ 2.58 µM)	8.3 µg/mL (≈ 24.1 µM)	0.98 µg/mL	0.01 µg/mL (≈ 0.029 µM)	2.01 µg/mL	12.1 µg/mL (≈ 35.2 µM)	14.6 µg/mL	16.7 µg/mL
C[C@@H](O)[C@H]1C(=O)N2C(C(=O)O)=C(SCCNC=N)C[C@H]12.O [IMIPENEM]	0.35 µg/mL	0.4 µg/mL	35.6 µg/mL	35.61 µg/mL	4.71 µg/mL	15.7 µg/mL	30.12 µg/mL	0.02 µg/mL		> 128 µg/mL	46.8 µg/mL	0.87 µg/mL
CC1(C)S[C@@H]2[C@H](NC(=O)Cc3ccccc3)C(=O)N2[C@H]1C(=O)O [PENICILLIN G]	2.87 µg/mL (≈ 8.58 µM)	> 128 µg/mL	> 128 µg/mL	1.03 µg/mL	> 128 µg/mL	> 128 µg/mL	1.85 µg/mL	0.51 µg/mL (≈ 1.53 µM)		> 128 µg/mL	23.6 µg/mL	28.8 µg/mL
